Laboratory results taken from the RNAGym collection of RNA variant scans (doi:10.1126/science.aae0568).
This sample holds only a part of the variants without activity.

B1: tRNA (parent)
chain: GUUCCGUUGGCGUAAUGGUAACGCGUCUCCCUCCUAAGGAGAAGACUGCGGGUUCGAGUCCCGUACGGAACG

Variants of: B1
Test: yeast fitness relative to wild type (ratio to wild type); higher = fitter; tRNA-Arg(CCU), competitive growth, 37 C, YPD
Procedure, shortened: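 Genotype frequency changes were the basis for Darwinian fitness relative to wild type. The frequencies came from 100-nucleotide paired-end sequencing of gene amplicons from the start population and each end population of pooled yeast strains with tRNA-Arg(CCU) gene variants at the native locus. Competition ran in YPD at 37°C for 24 hours in six replicates, genotypes needed ≥ 100 starting reads, and estimates < 0.5 were set to 0.5.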

| Variant | yeast fitness |
| --- | --- |
| A15C G18A U19G | ≤ 0.5 |
| A15C G17A U28A A65U | 0.752 |
| A15C A21C G38C G63C A70U | 0.513 |
| A14U U47A C61A | ≤ 0.5 |
| A15C A20U C30A C31G | ≤ 0.5 |
| A15C A36U G58A G67A | ≤ 0.5 |
| A14U U16C A42U | ≤ 0.5 |
| A15C C22A G25C U28A A36U U54C A57C | ≤ 0.5 |
| A15C A21U A69U | ≤ 0.5 |
| A15C C30G C66G A69U | ≤ 0.5 |
| A15C C30A A57G A69C | ≤ 0.5 |
| A15C C49A G68C | ≤ 0.5 |
| A15C G17A G38C U59C | 0.569 |
| A15C C60G | 0.612 |
| A15C C31G A40U G51A | ≤ 0.5 |
| A14U U26C A42U C60G | ≤ 0.5 |
| A15C C60A C62U | ≤ 0.5 |
| A15C A20G G51A | ≤ 0.5 |
| A15C A21C A45U C61U C66U | ≤ 0.5 |
| A14U U19A C60G A70G | 0.531 |
| A15C A21C A40C U59G C60G | ≤ 0.5 |
| A15C A42C C55G A70G | 0.72 |
| A15C A20G C31U A42C | ≤ 0.5 |
| A15C C30G A37C | ≤ 0.5 |

| Variant | yeast fitness |
| --- | --- |
| A14U U32C U53A C55A | ≤ 0.5 |
| A15C C24G A45G | ≤ 0.5 |
| A15C A37C C60U G67A | ≤ 0.5 |
| A15C C49A | 0.637 |
| A15C A20G A21G A57U | ≤ 0.5 |
| A15C A21G C22U A57U | ≤ 0.5 |
| A14U U28C A70C | ≤ 0.5 |
| A15C C22U U26G G52A | 0.732 |
| A15C C31U A45U G51C | ≤ 0.5 |
| A14U G25C C66U | ≤ 0.5 |
| A15C G23C G41A | ≤ 0.5 |
| A15C G23C A65G | ≤ 0.5 |
| A15C C27G G39C U47A A69U | ≤ 0.5 |
| A15C G39C | 0.638 |
| A15C G39A | 0.664 |
| A15C C31G C55A | 0.608 |
| A15C G17A | 0.707 |
| A14U U26G C55G | ≤ 0.5 |
| A15C C46U C66A | 0.55 |
| A15C A37U C66U | 0.584 |
| A15C C24A U32A C55U | ≤ 0.5 |
| A15C G48A A57G C61A | ≤ 0.5 |
| A14U G50C A57G | ≤ 0.5 |
| A14U G23A C29G C46A C55G G67A | ≤ 0.5 |

| Variant | yeast fitness |
| --- | --- |
| A15C A37G | 0.614 |
| A15C A37C | 0.639 |
| A15C G50C U64C | 0.545 |
| A15C C22A A70U | ≤ 0.5 |
| A15C C27G C30U C46A A70U | ≤ 0.5 |
| A15C C46G A65G C66U | ≤ 0.5 |
| A15C G18C A42C G51C A65C | ≤ 0.5 |
| A14U U16G U19A | ≤ 0.5 |
| A14U U32C A37G C49U | ≤ 0.5 |
| A15C C33G C60U C62U | ≤ 0.5 |
| A15C C49U U54C C55G | 0.64 |
| A14U G23U G67C | ≤ 0.5 |
| A15C A20G G23A C46A C49G A65U A70U | ≤ 0.5 |
| A14U G18C G39C C49G | ≤ 0.5 |
| A14U G52A | ≤ 0.5 |
| A14U G52U | 0.592 |
| A14U G17C U28C C30G G41C A42C U47C G50A C62A | ≤ 0.5 |
| A15C A36U A57U G67A | ≤ 0.5 |
| A15C A40C A70U | ≤ 0.5 |
| A15C G39A G56A | ≤ 0.5 |
| A15C C24G A45G C55U | ≤ 0.5 |
| A14U G17A C22U G63C | ≤ 0.5 |
| A14U U26G C33A A40U A69U | ≤ 0.5 |
| A14U G48U | 0.567 |

| Variant | yeast fitness |
| --- | --- |
| A14U G48A | 0.931 |
| A15C A40G | 0.729 |
| A15C A40C | 0.609 |
| A14U U16A C27G A40U | ≤ 0.5 |
| A15C A45G C55U | ≤ 0.5 |
| A15C A45U C66A | ≤ 0.5 |
| A15C G18C A42C | ≤ 0.5 |
| A15C C33U C61G | ≤ 0.5 |
| A14U G23A U28A C30A | ≤ 0.5 |
| A14U U26C A42U C49U | 0.536 |
| A15C A20G C29G | ≤ 0.5 |
| A15C G17C C22G C24A C31A G67C | 0.752 |
| A15C G17A C55G | ≤ 0.5 |
| A15C A20G C62U U64G | ≤ 0.5 |
| A15C A21G C27G | ≤ 0.5 |
| A15C A42C C55G | 0.547 |
| A15C A21U C24U A57G G67U | 0.542 |
| A15C C34G C46A C61U C66G | ≤ 0.5 |
| A15C C31G C49U | 0.638 |
| A15C C29U | 0.669 |
| A15C C29A | ≤ 0.5 |
| A15C C30A A42C G56A C60G | ≤ 0.5 |
| A15C C34U A36G C55A | ≤ 0.5 |
| A15C C34U A57C | 0.603 |

| Variant | yeast fitness |
| --- | --- |
| A14U U19A C55A C61G | ≤ 0.5 |
| A15C G41C U59G A70G | ≤ 0.5 |
| A15C C30A A69C | ≤ 0.5 |
| A14U U16A C22U C24A | ≤ 0.5 |
| A15C G39A C60G A70G | ≤ 0.5 |
| A14U G68C A69C | ≤ 0.5 |
| A14U U28C C49U G50A C61G A69C | 0.621 |
| A15C C66G | 0.618 |
| A15C C24U G44A C55G | ≤ 0.5 |
| A15C C49U A69G | ≤ 0.5 |
| A15C G25A A42U A65C G67U | ≤ 0.5 |
| A15C C34G | 0.59 |
| A14U G18C G25A A70G | ≤ 0.5 |
| A14U U19A G23A A43C U47C A57C | ≤ 0.5 |
| A15C A70U | 0.872 |
| A15C A70G | 0.795 |
| A15C G18C U26C C29A C34G | 0.616 |
| A15C A21G G23A C27U | ≤ 0.5 |
| A15C C27G C61G | 0.781 |
| A14U U19A A36C G63A | 0.586 |
| A14U G52A G56A | ≤ 0.5 |
| A15C C27U G39C C49G A69C | ≤ 0.5 |
| A15C A36U U64A | ≤ 0.5 |
| A14U U26C | 0.698 |

| Variant | yeast fitness |
| --- | --- |
| A14U U26G | 0.675 |
| A14U G18A U35A A57C C62U | ≤ 0.5 |
| A14U G58A | 0.629 |
| A14U G68C | 0.694 |
| A14U G68A | 0.721 |
| A15C C30A A40G C49G U54A C55A A65G A70U | ≤ 0.5 |
| A15C C24U U28A C29G G52A | 0.501 |
| A15C G23C U64C A65G | ≤ 0.5 |
| A15C C33A C34U A36C | 0.604 |
| A14U G23A | ≤ 0.5 |
| A14U G23C | 0.508 |
| A15C A20C C55G A70G | ≤ 0.5 |
| A15C A45G U53C | ≤ 0.5 |
| A14U G25C A45G A69U | ≤ 0.5 |
| A14U G51A C61G | 0.602 |
| A14U G52A G63C G67C A69U | ≤ 0.5 |
| A15C C46U C61U G67A | ≤ 0.5 |
| A15C A42C | 0.646 |
| A15C A21G C27G A69U | ≤ 0.5 |
| A15C A36C G39C | ≤ 0.5 |
| A14U G67C | 0.729 |
| A14U G67U | 0.562 |
| A14U G52C C66U | ≤ 0.5 |
| A14U U16A C27G A40U C49G A65U | ≤ 0.5 |

| Variant | yeast fitness |
| --- | --- |
| A15C C30A A42C C55U | ≤ 0.5 |
| A15C C55G A57C | ≤ 0.5 |
| A15C C27G C30U C46A | 0.542 |
| A15C G48C C66A | ≤ 0.5 |
| A14U G56A G67A | ≤ 0.5 |
| A14U G23U U59A | ≤ 0.5 |
| A15C C24G A40U G44A | ≤ 0.5 |
| A14U G17A C22U C33G | 0.567 |
| A15C C29G A40U G52A | ≤ 0.5 |
| A15C G25C G52A A57C C60G | ≤ 0.5 |
| A14U G17C A57G | 0.505 |
| A15C C27U A40G G52A A57U | 0.692 |
| A14U G23A U64A C66A | ≤ 0.5 |
| A15C C31G C33G | ≤ 0.5 |
| A15C A43G C46A | 0.526 |
| A15C C31U | 0.742 |
| A15C C31A | 0.561 |
| A15C A21C A36U U47C G63A G68A | ≤ 0.5 |
| A15C A45C G48A | 0.638 |
| A14U U26G G39C A70U | ≤ 0.5 |
| A15C C46U C60U | 0.58 |
| A14U G17A G23A G68C | ≤ 0.5 |
| A14U G17A G23A | ≤ 0.5 |
